The full list was thinned out, with hits kept by preference.
Lung fibro prol: blocks proliferation of human lung fibroblasts; viability, % at 10 µM; LL 47 human lung fibroblast viability, ATP luminescence; active compounds read low; 1.1% of 85,000 active;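 active means viability at or below 50% in the single dose screen; inactive means viability above 50%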;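 further: compound exposure lasted 72 h before the ATP readout; 100% = median luminescence of untreated cell-only wells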
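Test system: LL 47 human lung fibroblasts / Incubation: 72 h compound exposure at 37 °C after overnight plating / Technique: luminescent ATP detection, CellTiter-Glo / Compound dosing: 0.1% DMSO in all compound wells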
H69AR inhibit: blocks growth of human H69AR lung tumor cells | H69AR lung tumor viability, ATP luminescence, 72 h; active compounds read low | viability, % at 10 µM | 6% of 85,000 active | AID 598;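 active means viability at or below 40%; inactive means viability above 40%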;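 further: multidrug resistant small cell line overexpressing MRP-1 efflux transporter; 100% = mean luminescence of untreated control wells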
HUVEC inhibit: blocks proliferation of human endothelial cells | HUVEC proliferation, CellTiter-Glo luminescence, 72 h; active compounds read low | viability, % at 10 µM (by protocol) | 1.1% of 86,000 active | AID 648;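 active means viability at or below 30%; inactive means viability above 30%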;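 further: 100% = median luminescence of DMSO-only cell control wells on each plate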
HCT116 bCat-KO: beta-catenin-lacking colon tumor cell growth suppression; HCT116 beta-catenin knockout viability, CellTiter-Glo, 60 h; active compounds read low; viability, % at 10 µM; 1.5% of 140,000 active; AID 818;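 active means viability at or under a set limit, the compound median less 4 SD, cut at about 6% in these data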;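 further: 0% = Hyamine 1622 control at 20 µM and 100% = untreated cell control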
PTEN del growth: PTEN-deleted cell growth suppression; 1.2% of 140,000 active; HCT116 PTEN-null viability, CellTiter-Glo, 60 h; active compounds read low; viability, % at 10 µM; AID 827;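 active means viability at or below a set limit, 4 SD under the median of all tested compounds, cut at about 3.7% in these data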;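 further: PTEN knockout HCT116 line with beta catenin targeted HCT116 as companion control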
* hit, by the source's call.

Results for Cc1ccc(OCCn2cc(/C(N)=N/O)c3ccccc32)cc1C ?
Lung fibro prol: 89; H69AR inhibit: 35*; HUVEC inhibit: 88; HCT116 bCat-KO: 71; PTEN del growth: 73

Results for CC(C)c1nc(SCc2c(F)cccc2Cl)c2c(=O)n(C)c(=O)n(C)c2n1 ?
Lung fibro prol: 83; H69AR inhibit: 38*; HUVEC inhibit: 56; HCT116 bCat-KO: 3.5*; PTEN del growth: 3.7*

How did c1ccc(-c2cnn3c(-c4ccccc4)c(-c4ccccc4)nc3n2)cc1 do in these assays?
HCT116 bCat-KO: 46; PTEN del growth: 41

What do the screens show for `CCOc1ccc2[nH]c(=O)c(CN(Cc3ccco3)C(=O)c3ccc(Br)cc3)cc2c1`?
Lung fibro prol: 66; H69AR inhibit: 19*; HUVEC inhibit: 57; HCT116 bCat-KO: 49; PTEN del growth: 45

How did Cc1nc(-c2ccc(Br)cc2)ccc1C(=O)O do in these assays?
HCT116 bCat-KO: 95; PTEN del growth: 99

Results for Cc1c(Cl)cccc1NC(=O)[C@@H](NC(=O)c1ccccc1Cl)C(C)C ?
HCT116 bCat-KO: 77; PTEN del growth: 48

What do the screens show for `Cc1ccc(-n2nnnc2-c2ccco2)cc1`?
Lung fibro prol: 96; H69AR inhibit: 95; HUVEC inhibit: 96; HCT116 bCat-KO: 98; PTEN del growth: 97

What do the screens show for `CC(C)Cc1nc2oc3c(Cl)ncnc3c2c2c1CCC2`?
Lung fibro prol: 45*; H69AR inhibit: 70; HUVEC inhibit: 3.3*; HCT116 bCat-KO: 0.9*; PTEN del growth: 0.8*

How did Cc1[nH]c(=O)c(C(=O)/C=C/c2ccccc2F)c2c1CCCC2 do in these assays?
HCT116 bCat-KO: 3.9*; PTEN del growth: 3.4*

What do the screens show for `CCOc1ccccc1N1CCN(C(=O)C2c3ccccc3Oc3ccccc32)CC1`?
Lung fibro prol: 68; H69AR inhibit: 19*; HUVEC inhibit: 56; HCT116 bCat-KO: 15; PTEN del growth: 14

What do the screens show for `Cc1csc2cc(-c3cccc([N+](=O)[O-])c3)c(-c3cccc([N+](=O)[O-])c3)c[n+]12`?
HCT116 bCat-KO: 90; PTEN del growth: 99

What do the screens show for `CC1CC(=O)Nc2ccccc2N1S(=O)(=O)c1cccc(Cl)c1` (stereo unspecified)?
HCT116 bCat-KO: 85; PTEN del growth: 88

Results for COc1cc2c(cc1NC(=O)Nc1ccc(F)cc1)oc1ccccc12 ?
HCT116 bCat-KO: 60; PTEN del growth: 71

What do the screens show for `CCOC(=O)c1[nH]c(C)c(C(=O)Nc2ccc(C)c(F)c2)c1C`?
Lung fibro prol: 92; H69AR inhibit: 20*; HUVEC inhibit: 73; HCT116 bCat-KO: 48; PTEN del growth: 38

How did CS(=O)(=O)n1nc(C(=O)N2CCOCC2)nc1N do in these assays?
HCT116 bCat-KO: 96; PTEN del growth: 97

How did O=[N+]([O-])c1ccc(-n2nnnc2-c2ccccc2)c([N+](=O)[O-])c1 do in these assays?
HCT116 bCat-KO: 0.6*; PTEN del growth: 0.6*

Results for COc1ccc(N2CCN(CCCNC(=O)c3cc4sccc4n3C)CC2)cc1 ?
Lung fibro prol: 93; H69AR inhibit: 30*; HUVEC inhibit: 86; HCT116 bCat-KO: 68; PTEN del growth: 69

How did CCOC(=O)c1ccc(N2Cc3ccccc3C2=N)cc1 do in these assays?
HCT116 bCat-KO: 93; PTEN del growth: 98

Results for C#CCn1c(=NC(=O)c2cccs2)sc2cccc(OCC)c21 ?
Lung fibro prol: 95; H69AR inhibit: 23*; HUVEC inhibit: 79; HCT116 bCat-KO: 92; PTEN del growth: 92

What do the screens show for `Cn1c(=O)c2c(ncn2CC(=O)N/N=C/C(Br)=C/c2ccccc2)n(C)c1=O`?
HCT116 bCat-KO: 2.4*; PTEN del growth: 2.6*

Results for O=C(CSc1nnc2n1CCCN2C(=S)Nc1ccc(Cl)cc1)c1ccccc1 ?
Lung fibro prol: 67; H69AR inhibit: 26*; HUVEC inhibit: 44; HCT116 bCat-KO: 63; PTEN del growth: 64

How did O=C(CSc1nc2ccccc2[nH]1)Nc1cc(C(F)(F)F)ccc1N1CCOCC1 do in these assays?
Lung fibro prol: 97; H69AR inhibit: 31*; HUVEC inhibit: 96; HCT116 bCat-KO: 70; PTEN del growth: 69

What do the screens show for `CN(C)S(=O)(=O)c1ccc2nc(NC(=O)c3cccs3)sc2c1`?
Lung fibro prol: 110; H69AR inhibit: 29*; HUVEC inhibit: 79; HCT116 bCat-KO: 88; PTEN del growth: 90

How did CCc1ccc(-c2nc(C(N)=O)c3[nH]c(=O)n(-c4ccccc4OC)c3n2)cc1 do in these assays?
Lung fibro prol: 37*; H69AR inhibit: 16*; HUVEC inhibit: 39; HCT116 bCat-KO: 39; PTEN del growth: 26

How did COc1ccc(N=Cc2sc3ccccc3c2Cl)cc1 do in these assays?
HCT116 bCat-KO: 77; PTEN del growth: 94

Results for C=CCc1cccc(/C=N/NC(=O)C(C)Nc2ccc(C)cc2)c1O (stereo unspecified) ?
HCT116 bCat-KO: 13; PTEN del growth: 10

Results for c1ccc(NCC2OCc3ccccc3CO2)cc1 ?
HCT116 bCat-KO: 93; PTEN del growth: 103

Results for Cc1cccc(OCCC(=O)NCC(=O)Nc2cccc(C)c2C)c1 ?
HCT116 bCat-KO: 91; PTEN del growth: 91

What do the screens show for `CC(CNC(=O)C(C)(C)C)NC(=O)C(C)(C)C` (stereo unspecified)?
HCT116 bCat-KO: 97; PTEN del growth: 110

How did CCCCNC(C(=O)Nc1ccc(Cl)c([N+](=O)[O-])c1)c1ccccc1 (stereo unspecified) do in these assays?
HCT116 bCat-KO: 84; PTEN del growth: 78

How did CC(C)Oc1ccc(C(=O)Nc2ccc(C(F)(F)F)n(C)c2=O)cc1 do in these assays?
HCT116 bCat-KO: 99; PTEN del growth: 99

Results for CCOC(=O)N1CCC(NS(=O)(=O)c2cc3c(cc2Cl)NC(=O)CO3)CC1 ?
Lung fibro prol: 60; H69AR inhibit: 25*; HUVEC inhibit: 65; HCT116 bCat-KO: 3.9*; PTEN del growth: 4

Results for COc1cccc(CN(C)C(=O)Nc2cccc(C(F)(F)F)c2)c1OC ?
HCT116 bCat-KO: 85; PTEN del growth: 80

Results for OC(CN1CCN(c2cccc(C(F)(F)F)c2)CC1)c1c[nH]c2ccccc12 (stereo unspecified) ?
Lung fibro prol: 58; H69AR inhibit: 2.6*; HUVEC inhibit: 67; HCT116 bCat-KO: 73; PTEN del growth: 69

Results for O=C(Cn1c(SCC(=O)N2CCc3ccccc3C2)nc2ccccc21)NC1CCCC1 ?
Lung fibro prol: 94; H69AR inhibit: 100; HUVEC inhibit: 79; HCT116 bCat-KO: 89; PTEN del growth: 99

Bioassay records (PubChem)
